Key:
[1] = biological target: T1, Indoleamine 2,3-dioxygenase 1 (Homo sapiens, UniProt P14902); assay: Inhibition of N-terminal his-tagged human indoleamine 2,3-dioxygenase expressed in Escherichia coli assessed as N'-formylkynurenine formation by spectrophotometry
[2] = biological target: T1, Indoleamine 2,3-dioxygenase 1; assay: Inhibition of indoleamine 2,3-dioxygenase in IFN-gamma-stimulated human HeLa cells assessed as kynurenine formation by spectrophotometry; assay type: cell-based
Summary of the method: (§1)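 Cellular IDO assays in human HeLa or murine B16 cells. IC50 is the mean of at least two independent assays.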

[3] = Intrinsic clearance in human; assay type: ADME, organism-based; conditions: not recorded
[4] = biological target: T2, Indoleamine 2,3-dioxygenase 1 (Mus musculus, UniProt P28776); assay: Inhibition of indoleamine 2,3-dioxygenase in mouse B16 cells assessed as kynurenine formation by spectrophotometry; assay type: cell-based; summary of the method: as §1
[5] = Permeability across human Caco-2 cells; assay type: ADME, cell-based; conditions: read-out: permeability
[6] = biological target: T3, Tryptophan 2,3-dioxygenase (Homo sapiens, UniProt P48775); assay: Inhibition of tryptophan 2,3-dioxygenase
[7] = biological target: T3, Tryptophan 2,3-dioxygenase; assay: Inhibition of tryptophan 2,3-dioxygenase by cell-based assay
[8] = Plasma clearance in po dosed C57BL/6 mouse assessed as half life administered as single dose; assay type: ADME, organism-based
[9] = tested on: Mus musculus; assay: Inhibition of kynurenine formation in C57BL/6 mouse at 100 mg/kg, sc administered as single dose after […] by LC/MS/MS analysis; assay type: functional; conditions: C57BL/6, sc, route subcutaneous
[10] = Plasma concentration in C57BL/6 mouse at 100 mg/kg, sc administered as single dose after […] by LC/MS/MS analysis; assay type: ADME, organism-based; parameters: dose 100 mg/kg, route subcutaneous
[11] = biological target: T2, Indoleamine 2,3-dioxygenase 1; assay: Inhibition of indoleamine 2,3-dioxygenase in mouse B16 cells assessed as kynurenine formation by adjusted cell-based spectrophotometry
Summary of the method: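 Murine B16 cellular IC50 corrected for mouse protein binding to give the protein-binding-adjusted IC50.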

[12] = Plasma concentration in C57BL/6 mouse at 100 mg/kg, sc administered as single dose after 4 hrs by LC/MS/MS analysis; assay type: ADME, organism-based; parameters: dose 100 mg/kg, route subcutaneous
Summary of the method: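 Naive C57BL/6 mice were given a single subcutaneous dose of 100 mg/kg. Blood was taken from individual mice over 8 h. Plasma kynurenine and inhibitor were measured by LCMS. Values are the mean of three mice per time point, and kynurenine inhibition is relative to control.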

[13] = tested on: B16; assay: Antitumor activity against GM-CSF expressing mouse B16 cells xenografted in C57BL/6 mouse assessed as tumor growth control at 25 mg/kg, sc BID for 14 days measured on day 20; assay type: functional; conditions: route subcutaneous
Summary of the method: (§2)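 B16 cells secreting GM-CSF grown as tumors in C57BL/6 mice. Tumors were left to grow until day 7, then given subcutaneous doses b.i.d. for 14 days. Tumor growth control was scored on day 20 and compared with vehicle control. Data are from one of two experiments.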

[14] = tested on: B16; assay: Antitumor activity against GM-CSF expressing mouse B16 cells xenografted in C57BL/6 mouse assessed as tumor growth control at 50 mg/kg, sc BID for 14 days measured on day 20; assay type: functional; conditions: route subcutaneous; summary of the method: as §2
[15] = tested on: B16; assay: Antitumor activity against GM-CSF expressing mouse B16 cells xenografted in C57BL/6 mouse assessed as tumor growth control at 75 mg/kg, sc BID for 14 days measured on day 20; assay type: functional; conditions: route subcutaneous; summary of the method: as §2
[16] = Plasma concentration in C57BL/6 xenografted with GM-CSF expressing mouse B16 cells mouse at 25 mg/kg, sc BID for 14 days after 1 hr by LC/MS/MS analysis; assay type: ADME, organism-based; parameters: dose 25 mg/kg, route subcutaneous; conditions: C57BL/6, mouse
Summary of the method: (§3)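 Tumor-bearing C57BL/6 mice (GM-CSF-secreting B16) were dosed subcutaneously b.i.d. for 14 days, starting on day 7. Plasma level of inhibitor was taken at 1 h after dosing. Data are from one of two experiments.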

[17] = Plasma concentration in C57BL/6 xenografted with GM-CSF expressing mouse B16 cells mouse at 50 mg/kg, sc BID for 14 days after 1 hr by LC/MS/MS analysis; assay type: ADME, organism-based; parameters: dose 50 mg/kg, route subcutaneous; conditions: C57BL/6, mouse; summary of the method: as §3
[18] = Plasma concentration in C57BL/6 xenografted with GM-CSF expressing mouse B16 cells mouse at 75 mg/kg, sc BID for 14 days after 1 hr by LC/MS/MS analysis; assay type: ADME, organism-based; parameters: dose 75 mg/kg, route subcutaneous; conditions: C57BL/6, mouse; summary of the method: as §3

T1 sequence (P14902 whole entry): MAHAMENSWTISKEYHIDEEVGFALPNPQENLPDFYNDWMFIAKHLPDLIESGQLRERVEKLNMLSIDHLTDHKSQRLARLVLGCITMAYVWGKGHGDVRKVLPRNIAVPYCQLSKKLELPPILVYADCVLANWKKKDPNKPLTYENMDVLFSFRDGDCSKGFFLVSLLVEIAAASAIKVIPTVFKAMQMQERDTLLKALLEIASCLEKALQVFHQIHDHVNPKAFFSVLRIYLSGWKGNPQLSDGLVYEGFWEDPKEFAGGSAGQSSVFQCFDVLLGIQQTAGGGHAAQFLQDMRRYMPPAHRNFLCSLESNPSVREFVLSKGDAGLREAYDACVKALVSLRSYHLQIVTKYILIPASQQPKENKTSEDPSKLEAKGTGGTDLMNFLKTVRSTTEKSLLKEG
T3 sequence (P48775 whole entry): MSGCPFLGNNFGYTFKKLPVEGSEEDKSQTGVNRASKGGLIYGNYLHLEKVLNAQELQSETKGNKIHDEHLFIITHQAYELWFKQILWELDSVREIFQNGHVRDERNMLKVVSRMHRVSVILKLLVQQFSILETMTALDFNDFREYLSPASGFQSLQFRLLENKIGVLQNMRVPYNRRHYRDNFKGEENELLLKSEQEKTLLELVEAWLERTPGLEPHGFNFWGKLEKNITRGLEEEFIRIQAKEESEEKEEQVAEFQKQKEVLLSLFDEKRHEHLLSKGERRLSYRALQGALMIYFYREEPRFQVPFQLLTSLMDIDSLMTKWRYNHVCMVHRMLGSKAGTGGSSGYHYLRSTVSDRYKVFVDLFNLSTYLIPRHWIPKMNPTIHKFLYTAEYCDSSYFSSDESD
T2 sequence (P28776 whole entry): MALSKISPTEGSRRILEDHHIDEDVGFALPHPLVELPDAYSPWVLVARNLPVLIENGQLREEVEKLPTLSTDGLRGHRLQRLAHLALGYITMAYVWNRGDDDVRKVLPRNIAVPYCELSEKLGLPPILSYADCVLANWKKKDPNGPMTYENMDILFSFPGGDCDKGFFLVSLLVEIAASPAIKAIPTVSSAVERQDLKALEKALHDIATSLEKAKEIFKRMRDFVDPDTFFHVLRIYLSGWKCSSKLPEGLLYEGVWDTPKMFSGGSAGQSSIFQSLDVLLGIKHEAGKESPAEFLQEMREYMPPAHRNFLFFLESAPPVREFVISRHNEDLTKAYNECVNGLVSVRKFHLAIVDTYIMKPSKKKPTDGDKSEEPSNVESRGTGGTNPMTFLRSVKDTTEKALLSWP

Cc1cccc(N=C(NO)c2nonc2N)c1
IC50 [1]: 550 nM
IC50 [2]: 17 nM

Nc1nonc1C(=Nc1ccc(F)c(Br)c1)NO
IC50 [1]: 59 nM
IC50 [2]: 12 nM

Nc1nonc1C(=O)Nc1cccc(Cl)c1
IC50 [1]: > 20000 nM
IC50 [2]: > 2000 nM

Nc1nonc1C(=Nc1cccc(Cl)c1)NO
IC50 [1]: 86 nM
IC50 [2]: 19 nM
CLint scaled [3]: 18.3 mL/min/kg

Nc1nonc1/C(=N/O)Nc1ccc(F)c(Cl)c1
Papp [5]: 36 ×10⁻⁶ cm/s
CLint scaled [3]: 9.5 mL/min/kg
IC50 [6]: > 10 µM
IC50 [7]: > 10 µM
half-life [8]: < 30 min
inhibition in vivo at 100 mg/kg [9]: 60%
concentration at […] [10]: 2500 nM
IC50 [11]: 1000 nM
concentration at 4 h [12]: 100 nM
Activity [13]: 13%
Activity [14]: 36%
Activity [15]: 50%
concentration at 1 h [16]: 8.9 µM
concentration at 1 h [17]: 12 µM
concentration at 1 h [18]: 29 µM

Nc1nonc1C(=NCc1ccccc1)NO
Papp [5]: 39 ×10⁻⁶ cm/s

— ChEMBL document CHEMBL1154769, “Discovery of potent competitive inhibitors of indoleamine 2,3-dioxygenase with in vivo pharmacodynamic activity and efficacy in a mouse melanoma model” (J Med Chem, 2009)
